Values after ≈ are worked out from the molar mass of the structure shown.
Columns and labels:
Staphylococcus aureus [1] = test: Antibacterial activity against methicillin-sensitive Staphylococcus aureus strains 15 1 to 4 assessed as reduction in bacterial growth incubated for 18 to 20 hrs by CLSI based microdilution method; type: functional; conditions: time 18-20 hrs
Summary of the method: (§1)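 Broth microdilution per CLSI. Compounds dissolved in DMSO (levofloxacin and meropenem in water) as 64 μg/mL stock, then serial twofold dilutions in broth giving 64 to 0.008 μg/mL. […] Clinical isolates tested as several strains per group; racemic GP-1 served as positive control; values given as MIC ranges.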

[2] = tested on: Staphylococcus epidermidis; test: Antibacterial activity against methicillin-sensitive Staphylococcus epidermidis strains 15 1 to 4 assessed as reduction in bacterial growth incubated for 18 to 20 hrs by CLSI based microdilution method; type: functional; conditions: time 18-20 hrs; summary of the method: as §1
Escherichia coli [3] = test: Antibacterial activity against ESBL-producing Escherichia coli ATCC 35218 strains 15 1 to 3 assessed as reduction in bacterial growth incubated for 18 to 20 hrs by CLSI based microdilution method; type: functional; conditions: time 18-20 hrs
Summary of the method: (§2)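 CLSI broth microdilution. Compounds in DMSO (levofloxacin and meropenem in water), serial twofold dilutions in broth, 64 to 0.008 μg/mL. […] Results reported as MIC ranges across strains.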

Escherichia coli [4] = test: Antibacterial activity against Escherichia coli ATCC 35218 strains 15 1 to 3 assessed as reduction in bacterial growth incubated for 18 to 20 hrs by CLSI based microdilution method; type: functional; conditions: time 18-20 hrs; summary of the method: as §2
Pseudomonas aeruginosa [5] = test: Antibacterial activity against multidrug resistant Pseudomonas aeruginosa strains 15 1 to 3 assessed as reduction in bacterial growth incubated for 18 to 20 hrs by CLSI based microdilution method; type: functional; conditions: time 18-20 hrs; summary of the method: as §1
[6] = molecular target: hERG (KCNH2) potassium channel (Homo sapiens, UniProt Q12809); test: Inhibition of hERG potassium channel assessed as maximum inhibition rate at 40 uM at -80 mV holding potential incubated for 120 seconds by whole cell-automated voltage clamp analysis assay relative to control; type: toxicity; conditions: time 120 sec
Chain of hERG (KCNH2) potassium channel (Q12809 whole entry): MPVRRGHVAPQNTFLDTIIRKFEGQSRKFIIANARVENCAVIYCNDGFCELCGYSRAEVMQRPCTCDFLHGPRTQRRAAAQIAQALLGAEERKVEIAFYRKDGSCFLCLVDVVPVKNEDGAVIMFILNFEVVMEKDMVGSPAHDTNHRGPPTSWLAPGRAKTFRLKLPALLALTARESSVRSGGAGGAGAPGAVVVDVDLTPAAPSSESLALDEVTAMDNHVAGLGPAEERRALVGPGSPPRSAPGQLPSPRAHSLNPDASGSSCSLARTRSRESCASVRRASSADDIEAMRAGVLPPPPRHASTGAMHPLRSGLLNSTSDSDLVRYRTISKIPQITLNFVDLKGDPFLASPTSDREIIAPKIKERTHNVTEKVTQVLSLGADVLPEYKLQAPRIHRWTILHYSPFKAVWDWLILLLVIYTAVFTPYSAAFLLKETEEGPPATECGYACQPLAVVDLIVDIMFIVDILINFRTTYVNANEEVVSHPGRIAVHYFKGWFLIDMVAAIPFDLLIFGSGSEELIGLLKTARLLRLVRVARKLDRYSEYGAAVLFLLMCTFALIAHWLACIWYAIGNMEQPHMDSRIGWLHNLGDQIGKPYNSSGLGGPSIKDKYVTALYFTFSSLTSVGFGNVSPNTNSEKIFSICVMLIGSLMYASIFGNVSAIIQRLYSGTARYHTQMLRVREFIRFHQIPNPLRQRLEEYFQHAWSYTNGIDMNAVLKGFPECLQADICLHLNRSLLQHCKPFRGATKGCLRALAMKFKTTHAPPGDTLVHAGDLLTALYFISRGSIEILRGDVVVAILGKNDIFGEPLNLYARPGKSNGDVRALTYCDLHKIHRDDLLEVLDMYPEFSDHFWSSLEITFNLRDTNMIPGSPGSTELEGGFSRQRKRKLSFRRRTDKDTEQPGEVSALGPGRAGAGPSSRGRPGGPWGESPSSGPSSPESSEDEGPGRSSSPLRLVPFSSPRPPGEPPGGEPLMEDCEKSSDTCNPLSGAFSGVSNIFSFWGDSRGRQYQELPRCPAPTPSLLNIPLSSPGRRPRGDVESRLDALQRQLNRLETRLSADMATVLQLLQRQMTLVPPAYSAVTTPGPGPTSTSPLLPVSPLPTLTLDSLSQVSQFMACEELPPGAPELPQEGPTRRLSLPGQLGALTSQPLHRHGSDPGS
Summary of the method: (§3)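 Automated whole-cell patch clamp, holding potential −80 mV. Voltage protocol applied every 20 s. Baseline set with external solution containing 0.1% DMSO and stabilised 3 min. Compound applied until steady state, at least 3 min, then washout. Maximum tested concentration 40 μM, or 3 μM for cisapride as positive control.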

[7] = molecular target: Voltage-gated inwardly rectifying potassium channel KCNH2 (Homo sapiens, UniProt Q12809); test: Inhibition of hERG potassium channel assessed as […] at -80 mV holding potential incubated for 120 seconds by whole cell-automated voltage clamp analysis assay; type: toxicity; summary of the method: as §3
Chain of Voltage-gated inwardly rectifying potassium channel KCNH2 (Q12809 whole entry): as above

Escherichia coli [8] = test: Antibacterial activity against ESBL-producing multidrug resistant Escherichia coli assessed as reduction in bacterial growth incubated for 18 to 20 hrs by CLSI based microdilution method; type: functional; conditions: time 18-20 hrs; summary of the method: as §1
Escherichia coli [9] = test: Antibacterial activity against multidrug resistant wild type Escherichia coli ATCC BAA-2340 assessed as reduction in bacterial growth incubated for 18 to 20 hrs by CLSI based microdilution method; type: functional; conditions: time 18-20 hrs; summary of the method: as §1
Escherichia coli [10] = test: Antibacterial activity against multidrug resistant wild type Escherichia coli NCTC 13353 assessed as reduction in bacterial growth incubated for 18 to 20 hrs by CLSI based microdilution method; type: functional; conditions: time 18-20 hrs; summary of the method: as §1
Klebsiella pneumoniae [11] = test: Antibacterial activity against KPC2-producing multidrug resistant Klebsiella pneumoniae assessed as reduction in bacterial growth incubated for 18 to 20 hrs by CLSI based microdilution method; type: functional; conditions: time 18-20 hrs; summary of the method: as §1
Klebsiella pneumoniae [12] = test: Antibacterial activity agains wild type Klebsiella pneumoniae ATCC BAA-1705 assessed as reduction in bacterial growth incubated for 18 to 20 hrs by CLSI based microdilution method; type: functional; conditions: time 18-20 hrs; summary of the method: as §2
Klebsiella pneumoniae [13] = test: Antibacterial activity agains wild type Klebsiella pneumoniae ATCC BAA-2470 assessed as reduction in bacterial growth incubated for 18 to 20 hrs by CLSI based microdilution method; type: functional; conditions: time 18-20 hrs; summary of the method: as §1
Acinetobacter baumannii [14] = test: Antibacterial activity agains OXA23-producing multidrug resistant Acinetobacter baumannii assessed as reduction in bacterial growth incubated for 18 to 20 hrs by CLSI based microdilution method; type: functional; conditions: time 18-20 hrs; summary of the method: as §1
Acinetobacter baumannii [15] = test: Antibacterial activity against wild type Acinetobacter baumannii NCTC 13304 assessed as reduction in bacterial growth incubated for 18 to 20 hrs by CLSI based microdilution method; type: functional; conditions: time 18-20 hrs; summary of the method: as §1
Pseudomonas aeruginosa [16] = test: Antibacterial activity against IMP4-producing multidrug resistant Pseudomonas aeruginosa assessed as reduction in bacterial growth incubated for 18 to 20 hrs by CLSI based microdilution method; type: functional; conditions: time 18-20 hrs; summary of the method: as §1
Pseudomonas aeruginosa [17] = test: Antibacterial activity against wild type Pseudomonas aeruginosa ATCC 27853 assessed as reduction in bacterial growth incubated for 18 to 20 hrs by CLSI based microdilution method; type: functional; conditions: time 18-20 hrs; summary of the method: as §2
[18] = Metabolic stability in rat liver microsome assessed as elimination half life at 0.1 uM in presence of NADPH incubated upto 60 mins by LC-MS/MS analysis; type: ADME; conditions: liver microsomes, read-out: beta t1/2
Summary of the method: (§4)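 Compound at 0.1 μM final, in 0.01% DMSO with 0.005% BSA. Incubated with rat or human liver microsomes at 0.33 mg/mL in 0.1 M Tris-HCl, pH 7.4, with 5 mM MgCl₂ and 1 mM NADPH, at 37 °C. Samples at 0, 7, 17, 30 and 60 min quenched with cold methanol and analysed by LC-MS/MS. Half-life, Cl_int and MF% derived as previously described.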

[19] = Metabolic stability in human liver microsome assessed as elimination half life at 0.1 uM in presence of NADPH incubated upto 60 mins by LC-MS/MS analysis; type: ADME; conditions: liver microsomes, read-out: beta t1/2; summary of the method: as §4
[20] = Metabolic stability in rat liver microsome assessed as intrinsic clearance at 0.1 uM in presence of NADPH incubated upto 60 mins by LC-MS/MS analysis; type: ADME; conditions: microsomes, 1 h; summary of the method: as §4
[21] = Metabolic stability in human liver microsome assessed as intrinsic clearance at 0.1 uM in presence of NADPH incubated upto 60 mins by LC-MS/MS analysis; type: ADME; conditions: microsomes, 1 h; summary of the method: as §4
[22] = Metabolic stability in rat liver microsome assessed as metabolic bioavailability at 0.1 uM in presence of NADPH incubated upto 60 mins by LC-MS/MS analysis; type: ADME; conditions: liver microsomes; summary of the method: as §4
[23] = Metabolic stability in human liver microsome assessed as metabolic bioavailability at 0.1 uM in presence of NADPH incubated upto 60 mins by LC-MS/MS analysis; type: ADME; conditions: liver microsomes; summary of the method: as §4
[24] = AUC (0 to infinity) in Sprague-Dawley rat at 4 mg/kg, iv measured upto 24 hrs by LC-MS/MS analysis; type: ADME, organism-based; parameters: time < 24 hrs, dose 4 mg/kg, route iv; conditions: in vivo
Summary of the method: (§5)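 Male Sprague-Dawley rats, n = 3 per group, single intravenous dose. For 4 mg/kg: 180–280 g rats, vehicle 5% DMSO + 5% EtOH + 40% PEG300 + 50% saline, blood from the retrobulbar vein at 0.05–24 h. For 5 and 20 mg/kg: 180–300 g rats, vehicle 5% DMSO + 5% solutol + 90% saline, sampled at 0.083–24 h. Plasma quantified by LC/MS/MS. Parameters from mean plasma concentration by noncompartmental analysis; values are mean ± standard deviation.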

[25] = Elimination half life in Sprague-Dawley rat at 4 mg/kg, iv measured upto 24 hrs by LC-MS/MS analysis; type: ADME, organism-based; conditions: in vivo, read-out: beta t1/2 (converted); summary of the method: as §5
[26] = MRT in Sprague-Dawley rat at 4 mg/kg, iv measured upto 24 hrs by LC-MS/MS analysis; type: ADME, organism-based; conditions: in vivo; summary of the method: as §5
[27] = Clearance in Sprague-Dawley rat at 4 mg/kg, iv measured upto 24 hrs by LC-MS/MS analysis; type: ADME, organism-based; conditions: in vivo; summary of the method: as §5
[28] = Volume of distribution at the steady state in Sprague-Dawley rat at 4 mg/kg, iv measured upto 24 hrs by LC-MS/MS analysis; type: ADME, organism-based; conditions: in vivo, read-out: Vdss; summary of the method: as §5
Staphylococcus aureus [29] = test: Antibacterial activity against methicillin-resistant Staphylococcus aureus strains 15 1 to 4 assessed as reduction in bacterial growth incubated for 18 to 20 hrs by CLSI based microdilution method; type: functional; conditions: time 18-20 hrs; summary of the method: as §1
[30] = tested on: Staphylococcus epidermidis; test: Antibacterial activity against methicillin-resistant Staphylococcus epidermidis strains 15 1 to 4 assessed as reduction in bacterial growth incubated for 18 to 20 hrs by CLSI based microdilution method; type: functional; conditions: time 18-20 hrs; summary of the method: as §1

Compound	MIC (Staphylococcus aureus [1]) [µg/mL]	MIC [2] [µg/mL]	MIC (Escherichia coli [3]) [µg/mL]	MIC (Escherichia coli [4]) [µg/mL]	MIC (Pseudomonas aeruginosa [5]) [µg/mL]	inhibition at 2 min, 40 µM [6] [%]	IC50 [7] [µM]	MIC (Escherichia coli [8]) [µg/mL]	MIC (Escherichia coli [9]) [µg/mL]	MIC (Escherichia coli [10]) [µg/mL]	MIC (Klebsiella pneumoniae [11]) [µg/mL]	MIC (Klebsiella pneumoniae [12]) [µg/mL]	MIC (Klebsiella pneumoniae [13]) [µg/mL]	MIC (Acinetobacter baumannii [14]) [µg/mL]	MIC (Acinetobacter baumannii [15]) [µg/mL]	MIC (Pseudomonas aeruginosa [16]) [µg/mL]	MIC (Pseudomonas aeruginosa [17]) [µg/mL]	half-life at 0.1 µM [18] [h]	half-life at 0.1 µM [19] [h]	CLH [20] [mL/min/g]	other results
CCC(CN)=C1CN(c2nc(Oc3cnc(C(C)O)nc3)nc3[nH]c4c(NC)cc(F)cc4c23)C1 (stereo not given)	< 0.008	< 0.008	0.5 (≈ 1.04 µM)	0.25 (≈ 0.522 µM)	16 (≈ 33.4 µM)	36	> 40	0.5 (≈ 1.04 µM)	1 (≈ 2.09 µM)	0.5 (≈ 1.04 µM)	4 (≈ 8.36 µM)	8 (≈ 16.7 µM)	2 (≈ 4.18 µM)	0.5 (≈ 1.04 µM)	0.5 (≈ 1.04 µM)	> 8	4 (≈ 8.36 µM)	0.253	0.912	138.4	CLH [21]: 38.4 mL/min/g; Fh at 1 h, 0.1 µM [22]: 24.3%; Fh at 1 h, 0.1 µM [23]: 33.8%; AUC(0-inf) [24]: 983 ng·h/mL; half-life [25]: 2.7 h; MRT [26]: 2.1 h; clearance [27]: 71.5 mL/min/kg; Vd [28]: 9.3 L/kg
CNc1cc(F)cc2c1[nH]c1nc(Oc3cnc(C)nc3)nc(N3CC(=C(C)C(C)N)C3)c12 (racemic)	< 0.008	< 0.008	0.5 (≈ 1.11 µM)	0.25 (≈ 0.557 µM)	1 (≈ 2.23 µM)	37	> 40	0.5 (≈ 1.11 µM)	0.5 (≈ 1.11 µM)	0.25 (≈ 0.557 µM)	2 (≈ 4.46 µM)	8 (≈ 17.8 µM)	2 (≈ 4.46 µM)	0.25 (≈ 0.557 µM)	0.5 (≈ 1.11 µM)	4 (≈ 8.92 µM)	2 (≈ 4.46 µM)	0.278	8.23	126	CLH [21]: 4.25 mL/min/g; Fh at 1 h, 0.1 µM [22]: 26.1%; Fh at 1 h, 0.1 µM [23]: 82.2%; AUC(0-inf) [24]: 1510 ng·h/mL; half-life [25]: 5.7 h; MRT [26]: 4.7 h; clearance [27]: 44.1 mL/min/kg; Vd [28]: 12.3 L/kg
CNc1cc(F)cc2c1[nH]c1nc(Oc3cnc(C)nc3)nc(N3CC(=C(F)CN)C3)c12	0.015 (≈ 0.0342 µM)	0.125 (≈ 0.285 µM)	0.25 (≈ 0.57 µM)	0.06 (≈ 0.137 µM)	> 16	3.2	> 40	–	–	–	–	–	–	–	–	–	–	–	–	–	MIC (Staphylococcus aureus [29]): 0.015 µg/mL (≈ 0.0342 µM); MIC [30]: 0.015 µg/mL (≈ 0.0342 µM)
